Assay outcomes as filed in PubChem BioAssay.
Kir21 inh: blocks the mouse Kir2.1 inward-rectifier potassium channel | P35561 | HEK293-Kir2.1, FluxOR thallium flux fluorescence; active compounds read low | B-score at 10 µM | actives 0.85% (n = 310,000) | AID 1672;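 active means fluorescence ratio B-score at or below minus 3 SD of library scores, with starting-brightness B-score within 2 SD, cut at about -4.2 in these data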;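 further: channel flux triggered by added potassium and thallium sulfate stimulus; B-score of peak minus minimum fluorescence over baseline after thallium stimulus; more negative B-score means stronger Kir2.1 block with less thallium influx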
Target sequence (P35561 whole entry, looked up): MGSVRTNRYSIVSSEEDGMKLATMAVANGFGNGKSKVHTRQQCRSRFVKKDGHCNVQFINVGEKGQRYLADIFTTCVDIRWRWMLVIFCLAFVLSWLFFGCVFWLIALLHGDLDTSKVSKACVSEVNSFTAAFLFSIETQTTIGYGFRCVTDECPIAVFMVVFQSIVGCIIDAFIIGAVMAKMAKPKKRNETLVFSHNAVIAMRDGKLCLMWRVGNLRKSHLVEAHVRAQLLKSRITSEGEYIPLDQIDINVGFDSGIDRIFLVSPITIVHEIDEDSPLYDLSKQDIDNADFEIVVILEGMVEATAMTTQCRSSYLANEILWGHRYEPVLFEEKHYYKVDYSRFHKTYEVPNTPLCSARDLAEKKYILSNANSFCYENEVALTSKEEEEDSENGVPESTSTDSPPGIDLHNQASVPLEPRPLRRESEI
TRPC4 PAM: allosterically enhances the mouse TRPC4 cation channel | Q9QUQ5 | HEK293 TRPC4beta/mu-opioid, DAMGO EC20, Fluo-4 Ca2+ flux; active compounds read high | B-score at 10 µM | actives 0.42% (n = 310,000);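 active means B-score of calcium response area above 5 SD of library B-scores, with initial fluorescence ratio within 5 SD of library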;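 further: B-score of integrated fluorescence ratio over time as area under calcium response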
TRPC6 act: activates the mouse TRPC6 cation channel. Q61143. HEK293-TRPC6 membrane potential dye fluorescence; active compounds read high. B-score at 10 µM. actives 0.13% (n = 310,000). AID 2550;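 active means B-score of the integrated fluorescence ratio above library mean plus 3 SD, and starting fluorescence ratio within library mean plus 5 SD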;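 further: higher score means more depolarization so channel activation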
TRPC4 inh: inhibitors of mouse TRPC4 channel; B-score at 10 µM; HEK293 TRPC4beta/mu-opioid, DAMGO-evoked Fluo4 calcium flux; active compounds read low; actives 0.39% (n = 300,000);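 active means B-score over 3 SD under the library average, no early fluorescence shift, positive overall ratio signal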
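Test system – stable TRPC4beta/mu-opioid receptor HEK293 cells · Probe or stimulus – DAMGO, a submaximal dose followed by a maximal one · Dosing – one concentration per compound · Signal – Fluo4 calcium fluorescence by kinetic imaging, 5 s 1 Hz baseline · Evaluation – per-well B score of integrated baseline-normalized Fluo4 ratio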
TRPC6 inh: blocks the mouse TRPC6 cation channel. B-score at 10 µM. actives 1.1% (n = 310,000). HEK293-TRPC6, membrane potential dye, ACh-evoked depolarization; active compounds read low;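 active means B-score under library mean minus 3 SD, initial fluorescence not abnormally high, positive integrated signal ratio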;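 further: B-score derived from integrated fluorescence ratio over the kinetic read; more negative B-score means stronger inhibition of depolarization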
TRPC4 act: opens the mouse TRPC4 cation channel. HEK293 TRPC4beta/mu-opioid, Fluo4 calcium fluorescence; active compounds read high. B-score at 10 µM. actives 0.49% (n = 310,000);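 active means B-score above 5 SD of library B-scores, and initial fluorescence ratio not above library mean plus 5 SD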;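 further: positive B-score marks a calcium rise read as TRPC4 activation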
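Technique: kinetic Fluo4 calcium fluorescence; Test system: TRPC4beta and mu-opioid receptor HEK293 stable cells; Measure: B-scored integrated calcium fluorescence ratio; Benchmarks: low control buffer alone, high control maximal DAMGO; Schedule: 45 min room-temperature Fluo4 loading, 110 s read.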
* hit, by the source's call; i = inactive. This is a sample that favours compounds with a hit; in the whole collection about 2.9% have one here.

SMILES | Kir21 inh | TRPC4 PAM | TRPC6 act | TRPC4 inh | TRPC6 inh | TRPC4 act
O=C(CSc1nc(O)c(C2CCCCC2)c(=O)[nH]1)Nc1ccccc1Cl | 0.33 | i | i | i | i | i
O=C(COc1ccccc1)Nc1c(C(=O)N2CCC(N3CCCCC3)CC2)oc2ccccc12 | -0.43 | i | i | i | i | i
CCN(CC)S(=O)(=O)c1ccc(Cl)c(C(=O)Nc2cc(C)nn2-c2ccccc2C(F)(F)F)c1 | -0.18 | i | i | i | i | i
Cc1ccc(C2CC(=O)NC(SCc3ccccc3)=C2C#N)cc1 (stereo not drawn) | -4.3* | i | i | i | i | i
NCCC(=O)N1c2ccccc2Sc2ccc(Cl)cc21 | -4.8* | i | i | i | i | i
CC(C)(C)OC(=O)CN1C(=O)NC(Cc2c[nH]c3ccccc23)C1=O (stereo not drawn) | 0.01 | i | i | i | i | i
COc1ccc2c(c1)CCc1c-2nc2ccccc2c1N1CCOCC1 | -1.4 | i | i | i | i | i
CCc1ccc2nc(Nc3ccc(OC)cc3OC)c(C#N)cc2c1 | 1.4 | i | i | i | i | i
COC(=O)c1cc([N+](=O)[O-])ccc1N1CCN(Cc2ccccc2)CC1 | 0.71 | 11* | i | i | i | i
O=C(OC(C(=O)NCC1CCCO1)c1ccc(F)cc1)c1cccs1 (stereo not drawn) | -0.47 | i | i | i | i | 47*
Oc1c(CN2CCCC(C(F)(F)F)C2)cc(Cl)c2ccccc12 (stereo not drawn) | -0.78 | i | i | i | i | i
CCOC(=O)c1sc2nc(N3CCOCC3)c3c(c2c1N)CCN(C)C3 | 0.99 | i | i | i | -7* | i
COc1ccccc1C1=NOC(C)(c2nnc(Cc3ccccc3)o2)C1 (stereo not drawn) | -1.8 | i | i | i | i | i
O=C(O)c1ccc(NC2=C(Cl)C(=O)c3ccccc3C2=O)cc1 | -9.1* | i | i | -5* | i | i
Cc1ccc(C(=O)C(c2ccccc2)N2Cc3ccccc3C2=N)cc1 (stereo not drawn) | -8.3* | i | i | i | i | 210*
c1ccc2c(c1)ncn2-c1ncnc2sc3c(c12)CCCC3 | -0.94 | i | i | i | i | i
COc1ccccc1CCC(=O)OCC(=O)NC1CCCC1 | -1.2 | i | i | i | i | i
NC1=NC[C@H](c2ccccc2)N1CCCCC1CCCCC1 | -6.7* | i | i | i | i | i
CCN(CCNCC(O)COCc1ccc(Cl)cc1)c1cccc(C)c1 (stereo not drawn) | -7.5* | i | i | i | i | i
COc1ccc(CCNC2CCC(c3ccccc3)CC2)cc1 (stereo not drawn) | -1.8 | i | i | i | i | 104*
Fc1ccccc1COc1ccc(Br)cc1CNCC1CCCO1 (stereo not drawn) | -1.5 | i | i | -6* | i | i
COc1ccc(CN2CCC(=O)N([C@H](CO)c3ccccc3)CC2)cc1 | -0.98 | i | i | i | i | i
Cc1nn2c(N3CCOCC3)cc(C(C)C)nc2c1-c1ccccc1 | -2 | i | i | i | i | i
S=C(NCCSCc1c(Cl)cccc1Cl)Nc1ccccc1 | -5.1* | i | i | i | i | i
CC1CC(C)CN(CCCNS(=O)(=O)c2ccc3c(c2)CCN3C(=O)C2CC2)C1 (stereo not drawn) | -1.6 | i | i | i | i | 66*
O=C(NN1C(=O)C2C(c3ccccc3)C=CC(c3ccccc3)C2C1=O)c1cccc(Br)c1 (stereo not drawn) | 0.66 | i | i | i | i | i
O=C(c1ccccc1)c1ccc(OCC(O)CNCc2ccc(Cl)cc2)cc1 (stereo not drawn) | -4.7* | i | i | i | i | i
CC(C)NC(=O)CSc1nc(Cc2cccs2)nc2ccccc12 | -4.6* | i | i | i | i | i
COc1ccc(C2(C(=O)NCCc3ccccc3)CCCC2)cc1 | -3.1 | i | i | i | i | i
CCOC(=O)c1c(/N=C/C2=C(O)CC(C)(C)CC2=O)sc(C)c1C | 1.6 | i | i | i | i | i
